# S100A4 MyoIIA: inhibitors of human S100A4 binding to myosin IIA peptide; S100A4/TAMRA-MyoIIA peptide fluorescence polarization; 360,000 compounds, 0.14% hits; P26447; inhibition, % at 10.7 µM;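 active means mean inhibition of at least 70% across replicates, with every replicate also reaching that level; inconclusive means mean inhibition reaches 70% but some replicates fall short; inactive means mean inhibition below 70%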
# Target sequence (P26447 whole entry, looked up): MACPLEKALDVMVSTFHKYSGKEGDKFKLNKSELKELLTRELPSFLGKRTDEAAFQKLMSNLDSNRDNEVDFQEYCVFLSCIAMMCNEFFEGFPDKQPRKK
#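 Assay system: human S100A4 monomer with TAMRA-labelled myosin IIA peptide / Buffer or medium: Calcium-containing HEPES buffer, pH 7.2 / Reagent: TAMRA-labelled myosin IIA heavy-chain peptide probe, 5 nM / Compound: one dose per compound / Timing: polarization read 5 min after assay mix addition, stable 5–60 min / Benchmarks: neutral control DMSO, positive control TFP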
# SIRT5 inh: inhibitors of human sirtuin-5 desuccinylase. Q9NXA8. Purified SirT5, succinyl-peptide AMC, trypsin-coupled fluorescence. inhibition, % at 15 µM. 330,000 compounds, 1.1% hits; in the data active means inhibition above about 15%; inconclusive means no clear call, values can overlap the other calls
# ERAP1 inh: inhibitors of human ERAP1 aminopeptidase; Q9NZ08; recombinant ERAP1, Leu-AMC fluorescence, 60 min; inhibition, % at 10.7 µM; 340,000 compounds, 0.15% hits;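 active means mean replicate inhibition of at least 30%, or all replicates individually reaching that 30% level; inactive means mean below 30% and not every replicate reaching it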;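 further: 0% = neutral control wells and 100% = L-leucinethiol positive control wells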
# AF4-AF9 inh: blocks AF4 peptide binding to human AF9. inhibition, % at 10 µM. AID 651704. P42568. 350,000 compounds, 0.47% hits. AlphaScreen, biotin-AF4 peptide binding to FLAG-AF9;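 active means every replicate reaching a set inhibition limit, whatever the replicate mean, cut at about 25% in these data; inconclusive means mean inhibition reaches that limit but some replicates miss it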;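 further: 0% = plate neutral control median and 100% = total signal loss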
# Target sequence (P42568 whole entry, looked up): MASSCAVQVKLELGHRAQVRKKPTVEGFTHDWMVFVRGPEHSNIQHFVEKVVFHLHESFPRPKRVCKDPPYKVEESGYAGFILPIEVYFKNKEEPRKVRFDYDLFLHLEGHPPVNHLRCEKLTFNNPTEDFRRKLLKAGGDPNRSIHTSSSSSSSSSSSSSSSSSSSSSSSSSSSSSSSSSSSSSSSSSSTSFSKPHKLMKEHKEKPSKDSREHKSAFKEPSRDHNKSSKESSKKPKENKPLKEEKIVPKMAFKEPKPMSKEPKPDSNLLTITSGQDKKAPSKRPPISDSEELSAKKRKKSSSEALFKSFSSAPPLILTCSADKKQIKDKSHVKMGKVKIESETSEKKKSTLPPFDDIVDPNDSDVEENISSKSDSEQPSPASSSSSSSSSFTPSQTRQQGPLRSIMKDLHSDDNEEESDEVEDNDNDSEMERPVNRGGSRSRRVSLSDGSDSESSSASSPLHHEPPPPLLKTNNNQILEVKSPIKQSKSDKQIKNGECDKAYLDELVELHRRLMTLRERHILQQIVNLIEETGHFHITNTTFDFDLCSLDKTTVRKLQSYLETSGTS
# rRNA inh HTS: inhibitors of bacterial rRNA selective over humanized ribosomes | E. coli WT GFP vs humanized-ribosome RFP mutants, fluorescence, 24 h; active compounds read low; DMSO median 0, no signal -100 | GFP signal change (wild-type ribosome), % (no concentration beside the values) | 350,000 compounds, 1.6% hits;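 active means significant combined selectivity score with lowered wild-type GFP, culture density cut under 30%, mutant RFP and density less affected; inactive means any of these conditions unmet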
# E-selectin induc: induces E-selectin expression in human endothelial cells. P16581. HUVEC E-selectin immunofluorescence imaging; normalized: neutral wells 0, TNF-alpha wells 100. activation, % at 7.58 µM. 260,000 compounds, 0.37% hits;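 active means mean E-selectin-positive cell signal at least 10% of the positive control, reached in at least 60% of replicates, without over 20% cell loss; inconclusive means no rule given, readout overlaps actives, possibly toxicity-flagged; inactive means the rest, including those meeting only one limit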
#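 Test system – human umbilical vein endothelial cells (HUVEC), E-selectin induction · Input – 3,000 HUVEC seeded per well · Buffer or medium – EGM-2, gelatin · Compound dosing – single-point compound dose · Detection – immunofluorescence imaging · Measure – percent E-selectin-positive cells · Controls – TNF-alpha high, DMSO low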
# AID977621: wild-type E. coli growth inhibition versus H69 humanized strain – H69 mutant RFP, wild-type GFP, cherry-pick, dose response | activity change, negative = inhibition at 50 µM | shares compounds with rRNA inh HTS | fluorescence, 24 h | 1,900 tested, under 10 active | AID 977621;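 active means Wild-type ribosome reporter drop at least double the humanized mutant ribosome reporter drop, growth loss under a set limit; inconclusive means no clear call, values can overlap the other calls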;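 further: wild-type GFP and H69 mutant RFP strains grown together 50/50 in each well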
# AID977628: E. coli growth inhibition, wild-type GFP versus h24 humanized RFP strain, dose response, h24 mutant RFP vs wild-type GFP, cherry-pick; E. coli WT GFP strain growth, fluorescence, 24 h; activity change, negative = inhibition at 50 µM; AID 977628; shares compounds with rRNA inh HTS; 1,900 tested, under 10 active;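 active means compound lowering the normal-ribosome reporter at least twice as much as the humanized-ribosome reporter, growth loss under a set limit; inconclusive means no clear call, values can overlap the other calls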;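 further: wild-type GFP and h24 humanized RFP strains co-cultured 1 to 1 per well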
# An asterisk follows results filed as active; ? = inconclusive; . = no result given; ! = not active in a repeat. This is a sample that favours compounds with a hit; in the whole collection about 3.4% have one here.
SMILES,S100A4 MyoIIA,SIRT5 inh,ERAP1 inh,AF4-AF9 inh,rRNA inh HTS,E-selectin induc,AID977621,AID977628
CC1CCCN(C(=O)C(C)Nc2cc(Cl)ccc2N2CCOCC2)C1 (centres undefined),-47,2,9,21,-29*,0,?,.
CC(=O)Nc1ccc(S(=O)(=O)Nc2cc(Cl)ccc2N2CCOCC2)cc1,-16,0,5,-24,-8,.,.,.
Cc1ccccc1-c1ccc([C@@H]2[C@@H](CO)N3CCCCN(C(=O)Nc4ccc(F)cc4)C[C@@H]23)cc1,-3,15*,3,-5,-38*,0,.,?
CC(=O)c1c(C)[nH]c(C(=O)OCC(=O)N2CCN(c3ccccc3)CC2)c1C,0,-6,-3,-4,1,0,.,.
CN(C)CC(=O)N1[C@H](C#N)[C@H](c2ccc(C#CC3CCCC3)cc2)[C@@H]1CO,-28,5,3,3,2,0,.,.
CCC(C(=O)Nc1ccsc1C(=O)OC)c1ccccc1 (centres undefined),1,-2,2,-5,-29*,-4,-12,-5.7
CCN1C(=O)/C(=C/N(C)C)c2ccccc21,.,.,.,.,.,2,.,.
CCOC(=O)C1CCCN(C(=O)c2ccc(Cl)c(S(=O)(=O)N3CCCCC3)c2)C1 (centres undefined),-9,-7,-2,-2,-9,-1,.,.
CC(NC(=O)C12CC3CC(C)(CC(C)(C3)C1)C2)c1ccncc1 (centres undefined),-6,.,-3,-7,-24*,.,-20,-7.7
O=c1[nH]nc(SCc2ccccc2)n1C1CC2C=CC1C2 (centres undefined),-4,-2,4,.,-35*,2,-23,?
CCN(C(=O)COC(=O)c1cn(-c2ccccc2)nc1-c1ccccc1)C1CCS(=O)(=O)C1 (centres undefined),4,1,-4,4,-39*,3,-24,-12
Cc1ccc(CN2C(=O)N/C(=C\c3cccn3-c3cccc(C(=O)O)c3)C2=O)cc1,9,10,11,0,4,.,.,.
Cc1ccc2c(c1C)OC(=O)CC2c1ccccc1 (centres undefined),-5,-2,-2,-4,-27*,0,.,?
Cc1nc(N2CCC(C)CC2)c(C#N)c(C)c1[N+](=O)[O-],-28,-2,-1,-4,-25*,2,0.53,-9.6
CN(C)C(=O)C1C2NC(=S)N(c3cccc(Cl)c3)C1(C)Oc1ccc(Cl)cc12 (centres undefined),-1,-2,0,6,-22*,.,-2.2,.
Cc1ccc(NC(=O)c2cccs2)cc1[N+](=O)[O-],-1,0,5,3,-28*,.,-1.9,.
COc1ccc(-c2cc(C(=O)N3CCCCC3)no2)cc1OC,-4,2,4,8,-23*,.,-7,?
O=C(CN1CCN(S(=O)(=O)c2ccccc2)CC1)Nc1ccc(Cl)c(Cl)c1,.,.,.,.,.,1,.,.
CCOc1cc(N2CCOCC2)c(OCC)cc1NC(=O)C(C)C,1,1,-1,-41,4,1,.,.
O=C(C[C@H]1CC[C@H]2[C@@H](COC[C@H](O)CN2Cc2ccc(Oc3ccccc3)cc2)O1)N1CCc2ccccc2C1,.,.,.,.,-12,.,.,.
O=C1N[C@@H](Cc2ccccc2)COCc2cn(nn2)CC[C@@H]1Cc1cccc(Cl)c1,.,.,.,.,1,.,.,.
Cn1c(SCC(=O)NNC(=O)Nc2ccccc2)nnc1-c1ccccc1,0,-4,-2,15,12,8,.,.
CCCN(C)C[C@H]1Oc2cc(C#CC3CCCC3)ccc2S(=O)(=O)N([C@H](C)CO)C[C@H]1C,6,-4,-13,7,12,0,.,.
CNC[C@H]1Oc2c(NS(=O)(=O)c3ccc(Cl)cc3)cccc2C(=O)N([C@@H](C)CO)C[C@@H]1C,12,0,3,-4,3,0,.,.
Cc1noc(C)c1NC(=O)Nc1ccc2c(c1)C(=O)N([C@@H](C)CO)C[C@H](C)[C@@H](CN(C)C(=O)Nc1ccc3c(c1)OCO3)OCCCC[C@H](C)O2,11,5,0,5,3,0,-3.9,12
SMILES,S100A4 MyoIIA,SIRT5 inh,ERAP1 inh,AF4-AF9 inh,rRNA inh HTS,E-selectin induc,AID977621,AID977628
CCCN1C[C@@H](C)[C@@H](OC)CN(C)C(=O)c2ccc(NC(=O)c3ccccc3)cc2OC[C@@H]1C,11,-11,2,-2,2,0,.,.
O=C(Nc1cccc(Cl)c1)N[C@H]1CC[C@@H](CCNC(=O)C2CCCCC2)O[C@H]1CO,-1,-1,-1,-4,-6,0,.,.
O=C(Nc1ccccc1F)N1CCCCN2[C@@H](CO)[C@H](c3ccc(C#Cc4cccnc4)cc3)[C@@H]2C1,3,6,2,-1,-19*,0,-8.5,?
O=C1NC(CCc2ccccc2)C(=O)N1Cc1cccc2ccccc12 (centres undefined),-3,1,-4,-19,-21*,-1,-1.7,.
C[n+]1ccccc1/C=C/c1cc(Br)ccc1O,3,2,11,15,-21*,.,.,?
O=C(C[C@H]1C=C[C@@H](NC(=O)Nc2ccc3c(c2)OCO3)[C@H](CO)O1)NCc1ccc2c(c1)OCO2,3,-2,8,2,2,-1,.,.
CN1CCN(c2ccccc2NC(=O)c2ccc(N3CCOCC3)c([N+](=O)[O-])c2)CC1,0,1,3,10,11,0,.,.
CCOc1ccccc1C(=O)NCC(=O)OCCOc1cccc(Cl)c1,1,-6,-2,-9,-33*,0,-11,-5.6
Cc1ccc2c(c1)OC(=O)CC2c1ccccc1 (centres undefined),15,.,.,-4,.,.,.,.
O=S(=O)(Cc1ccco1)Cc1nc(-c2ccc(Cl)cc2)cs1,21,-2,0,-3,-34*,7,-1.1,-4.7
Cc1ccc(S(=O)(=O)N(C)C[C@@H]2Oc3c(NS(=O)(=O)c4cn(C)cn4)cccc3C(=O)N([C@H](C)CO)C[C@H]2C)cc1,.,.,.,.,1,1,.,.
CN1C(=O)c2cc(NC(=O)c3cccc(F)c3)ccc2OC[C@H]2O[C@@H](CC(=O)NCC3CCCCC3)CC[C@@H]21,0,-1,0,-1,-25*!,0,-8.6,-0.17
O=C(c1ccc2c3c(cccc13)CC2)N1CCN(c2ncccn2)CC1,-1,-3,2,2,-28*,.,-12,-6.3
C[C@@H]1CN([C@H](C)CO)C(=O)c2c(c3ccccc3n2C)-c2ccccc2CO[C@@H]1CN(C)C(=O)CCN(C)C,6,-4,.,16,-19*!,-5,.,-3.8
